Data on nine molecules can be found in ChEMBL document CHEMBL1157658, “Structure-activity relationship of (N)-Methanocarba phosphonate analogues of 5'-AMP as cardioprotective agents acting through a cardiac P2X receptor” (J Med Chem, 2010).

The term EC50 denotes the concentration that produces a half-maximal response.

Test [1] deals with T1, P2Y purinoceptor 1 (Homo sapiens, UniProt P47900). In words: Activation of human P2Y1 receptor expressed in human 1321N1 cells assessed as induction of calcium flux up to 10 uM by FLIPR assay. Type of test: functional, cell-based. In a few lines:
(§1)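 1321N1 human astrocytoma cells stably expressing hP2Y1, grown overnight at 37 °C, 5% CO2 (to ~80% confluency), loaded with calcium-4 dye plus probenecid (no wash), 1 h at rt. Compounds diluted in Hank's buffer pH 7.2, tested up to 10 μM; FLIPR-Tetra at rt, ex 485/em 525 nm, duplicates. Response is peak fluorescence minus pre-exposure basal.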
(In general: A change in cytosolic calcium serves as a functional read-out for many receptors and channels.)

The test system of test [2] is Mus musculus. In words: Cardioprotective effect in calsequestrin transgenic mouse model of severe cardiomyopathy and heart failure assessed as improvement of echocardiography-derived fractional shortening at 3.3 uM, sc administered per day via minipump measured after 28 days by transthoracic echocardiographic analysis. Type of test: functional. In a few lines:
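CSQ-overexpressing transgenic mice (lethal heart failure near 3 months); analogue dissolved at 3.3 μM in sterile saline/PBS pH 7.4 (200 μL pump load), sterile-filtered, infused subcutaneously by mini-osmotic pump at 6 μL/day for 28 days; vehicle-infused CSQ controls. Under 1% isoflurane, M-mode echocardiography gave LVEDD, LVESD and FS ((LVEDD-LVESD)/LVEDD), averaged over >3 cardiac cycles; one-way ANOVA with post-test.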

For test [3], the system named is Mus musculus. In words: Cardioprotective effect in calsequestrin transgenic mouse model of heart failure assessed as increased shortening of heart septum and left ventricular free wall at 3.3 uM, sc administered per day via minipump measured after 28 days by transthoracic echocardiographic analysis. Type of test: functional, organism-based. In a few lines:
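Calsequestrin-overexpressing transgenic mice (hypertrophy, lethal heart failure near 3 months). Compound at 3.3 μM in sterile saline/PBS pH 7.4, filter-sterilized, infused subcutaneously via osmotic minipump at 6 μL/day for 28 days; saline-infused controls. Under 1% isoflurane, M-mode echocardiography gave LVEDD, LVESD and FS = (LVEDD−LVESD)/LVEDD, averaged over >3 cardiac cycles; mean ± SE, one-way ANOVA with post-test.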

For test [4], the target named is T1, P2Y purinoceptor 1. In words: Activation of human P2Y1 receptor expressed in human 1321N1 cells assessed as induction of calcium flux by FLIPR assay relative to 2-MeSADP. Type of test: functional, cell-based. Put shortly: as §1
Test [5] addresses T1, P2Y purinoceptor 1. The test can be described thus: Activation of human P2Y1 receptor expressed in human 1321N1 cells assessed as induction of calcium flux by FLIPR assay. Type of test: functional, cell-based.
Test [6] addresses T1, P2Y purinoceptor 1. The test can be described thus: Agonist activity at human P2Y1 receptor expressed in human 1321N1 cells by PLC assay. Type of test: functional, cell-based.
For a further test, the system named is 1321-N1. The test can be described thus: Induction of calcium flux in human 1321N1 cells at 10 uM by FLIPR assay. Type of test: functional, cell-based.

Activity calls are given as the source filed them. No cut-off for these calls is given here.

T1 sequence (P47900 whole entry): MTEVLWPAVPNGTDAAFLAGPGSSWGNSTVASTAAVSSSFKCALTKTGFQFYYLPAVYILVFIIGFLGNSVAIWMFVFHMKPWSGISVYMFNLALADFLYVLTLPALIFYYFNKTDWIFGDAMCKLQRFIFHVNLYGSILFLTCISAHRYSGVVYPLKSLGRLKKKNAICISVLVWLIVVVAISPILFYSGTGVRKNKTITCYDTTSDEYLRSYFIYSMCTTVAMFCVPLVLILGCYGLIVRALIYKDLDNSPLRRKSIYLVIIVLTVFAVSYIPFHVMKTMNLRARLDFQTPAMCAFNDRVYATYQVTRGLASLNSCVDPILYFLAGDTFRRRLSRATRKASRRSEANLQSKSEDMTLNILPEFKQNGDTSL

Take `Nc1ncnc2c1ncn2[C@H]1[C@H](O)[C@H](O)[C@@]2(CCP(=O)(O)O)C[C@H]12`: on P2Y purinoceptor 1 [1], the outcome was inactive. Also, the Activity in the test with Mus musculus [2] is 11.15%.
Turning to `Nc1nc(Cl)nc2c1ncn2[C@H]1[C@H](O)[C@H](O)[C@@]2(CP(=O)(O)O)C[C@H]12`, the outcome on P2Y purinoceptor 1 [1] was inactive. The outcome in the test with Mus musculus [3] was Active. Further, the Activity in the test on Mus musculus [2] was found to be 20.25%.
For the molecule `Nc1ncnc2c1ncn2[C@H]1[C@H](O)[C@H](O)[C@@]2(/C=C/P(=O)(O)O)C[C@H]12`, the result on P2Y purinoceptor 1 [1] was inactive. In addition, the Activity in the test on Mus musculus [2] was 13.88%.
Consider `Nc1nc(Cl)nc2c1ncn2[C@H]1[C@H](O)[C@H](O)[C@@]2(/C=C/P(=O)(O)O)C[C@H]12`, for which the result on P2Y purinoceptor 1 [1] was inactive. The Activity in the test on Mus musculus [2] is recorded as 12.12%.
The like results for `Nc1ncnc2c1ncn2[C@H]1[C@H](O)[C@H](O)[C@@]2(CP(=O)(O)O)C[C@H]12` were, in that order, “inactive” and 16.23%.
`CP(=O)(O)C[C@]12C[C@@H]1[C@@H](n1cnc3c(N)nc(Cl)nc31)[C@H](O)[C@@H]2O`: the outcome at P2Y purinoceptor 1 [1] was inactive. In addition, in the test with Mus musculus [2], the Activity is 15%.
For the molecule `Nc1nc(Cl)nc2c1ncn2[C@H]1[C@H](O)[C@H](O)[C@@]2(COP(=O)(O)O)C[C@H]12`, on P2Y purinoceptor 1 [4], the %max is 80%. In addition, the EC50 worked out at 722 nM at P2Y purinoceptor 1 [5] and 1890 nM on P2Y purinoceptor 1 [6]. Besides, the Activity with Mus musculus [2] is 15.47%.
Consider `CSc1nc(N)c2ncn([C@@H]3O[C@H](COP(=O)(O)OP(=O)(O)O)[C@@H](O)[C@H]3O)c2n1`, for which the result in the test with 1321-N1 was inactive.
For `Nc1nc(Cl)nc2c1ncn2[C@H]1[C@H](O)[C@H](O)[C@@]2(CCP(=O)(O)O)C[C@H]12`, the outcome on P2Y purinoceptor 1 [1] was inactive. In addition, in the test with Mus musculus [2], the Activity stood at 19.26%.
